Most compounds without a hit are left out; they make up all but 2.7% or so of the library.
PP1 inh: counter-screen for PP5 inhibitors: inhibitors of human PP1-alpha; P62136; purified PP1alpha, OMFP fluorescence; inhibition, % at 6.7 µM; 320,000 compounds, 0.9% hits; AID 2235;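 active means inhibition above the mean inhibition of all tested compounds plus 3 SD, computed separately for each screening campaign, cut at about 15% in these data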
CSN deneddyl inh: blocks human CSN-mediated cullin deneddylation; AID 651999; 360,000 compounds, 0.38% hits; inhibition, % at 12.5 µM; Purified CSN, SCF-Nedd8-OG deneddylation, fluorescence polarization; Q92905;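 active means pattern-corrected inhibition above about 35%, with an unprinted fluorescence ratio check between 0.5 and 1.5, limit read from the data, passing the limit was not always enough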
Target sequence (Q92905 whole entry, looked up, one chain of several): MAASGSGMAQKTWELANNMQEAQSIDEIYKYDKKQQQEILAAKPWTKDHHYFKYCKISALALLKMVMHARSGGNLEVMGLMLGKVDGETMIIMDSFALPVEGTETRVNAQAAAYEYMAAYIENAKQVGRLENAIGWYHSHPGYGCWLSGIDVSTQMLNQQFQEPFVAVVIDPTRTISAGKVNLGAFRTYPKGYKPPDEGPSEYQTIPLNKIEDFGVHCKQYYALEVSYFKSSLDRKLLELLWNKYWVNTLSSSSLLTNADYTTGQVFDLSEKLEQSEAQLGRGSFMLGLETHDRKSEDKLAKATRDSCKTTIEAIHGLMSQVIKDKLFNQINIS
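Assay system: Purified human Csn5 enzyme expressed in HEK293T cells | Amount: Enzyme 0.24 nM | Measured by: Fluorescence polarization readout | Medium: Tris/NaCl/DTT buffer, pH 7.5 | Compound dosing: One concentration, 12.5 µM, 0.25% DMSO | Times: 90 min incubation of compound, enzyme and substrate at room temperature | Control set: no-enzyme wells high, enzyme-with-substrate wells low | Read-out: % inhibition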
HNF4A DNA FP: change in binding of human HNF4 alpha to DNA | P41235 | HNF4a-FITC DNA binding, fluorescence polarization, 1 h | activity change, % at 10 µM | 360,000 compounds, 0.3% hits | AID 1224865; in the data active means activity change above about 30%, passing the limit was not always enough
TPT1 inh: blocks Candida albicans tRNA 2'-phosphotransferase. 300,000 compounds, 0.81% hits. AID 1962. inhibition, % at 5 µM. recombinant caTPT1, FP RNA substrate dephosphorylation;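 active means inhibition above the mean of all tested compounds plus 3 SD, set per screening campaign, cut at about 24% in these data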
NadD inh: blocks S. aureus nicotinate mononucleotide adenylyltransferase. AID 602399. inhibition, % at 20 µM. 360,000 compounds, 0.78% hits. purified NadD enzyme, colorimetric absorbance read-out; in the data active means inhibition above about 26%
Rpn11 inh: inhibitors of human proteasome Rpn11. O00487. human 26S proteasome, Ub4-pepOG fluorescence polarization; 20S core pre-blocked with epoxomicin. inhibition, % at 20 µM. 360,000 compounds, 0.59% hits. AID 588493;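 active means inhibition at 20 µM, scaled to each plate's controls, above about 33%, limit read from the data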
Target sequence (O00487 whole entry, looked up): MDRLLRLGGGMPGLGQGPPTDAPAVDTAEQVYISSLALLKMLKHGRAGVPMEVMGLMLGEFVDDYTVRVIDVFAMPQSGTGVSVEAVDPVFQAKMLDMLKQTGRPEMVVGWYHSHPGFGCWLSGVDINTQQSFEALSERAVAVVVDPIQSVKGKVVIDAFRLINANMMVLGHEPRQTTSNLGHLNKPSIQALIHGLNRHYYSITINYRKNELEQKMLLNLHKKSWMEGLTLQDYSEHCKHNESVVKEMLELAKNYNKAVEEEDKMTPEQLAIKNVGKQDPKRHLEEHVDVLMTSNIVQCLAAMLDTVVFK
Of the large screens only hits and unclear results are named; the others gave an inactive call.

O=C(O)CCC1c2cc3c4cc2OC2Oc5cc6c(cc51)C(CCC(=O)O)c1cc5c7cc1OC(O6)c1cc6cc(c1)Oc1cc(cc(C(=O)O)c1)Oc1cc8cc(c1)C(Oc1cc(c(cc1C5CCC(=O)O)C3CCC(=O)O)OC(O4)c1cc(cc(c1)Oc1cc(cc(C(=O)O)c1)O8)Oc1cc(cc(C(=O)O)c1)Oc1cc(cc2c1)Oc1cc(cc(C(=O)O)c1)O6)O7 (centres undefined)	PP1 inh 91 (no result: CSN deneddyl inh, HNF4A DNA FP, NadD inh, Rpn11 inh)
Cc1ccc(-c2nc3ncccn3c2Nc2ccc3c(c2)OCCO3)o1	HNF4A DNA FP 38
Cc1ccc(CN2CC(C(=O)NCCCSc3ccccc3)CC2=O)cc1 (centres undefined)	none
CN1C(=O)[C@H]2[C@@H](c3ccc(C(F)(F)F)cc3)N[C@]3(CCCN(Cc4cccn4C)C3=O)[C@H]2C1=O	none (no result: PP1 inh, TPT1 inh)
O=C(CCOc1ccccc1)Nc1ccc(Cl)c(S(=O)(=O)N2CCOCC2)c1	none (no result: PP1 inh, TPT1 inh)
Cc1ccc(C(=O)C2=C(O)C(=O)N(Cc3cccnc3)C2c2ccc(Cl)cc2)o1 (centres undefined)	PP1 inh 16.1
O=C(c1ccco1)[C@@H]1[C@@H]2C(=O)N(c3ccc(Br)cc3)C(=O)[C@@H]2C2c3ccccc3C=CN21 (some centres undefined)	NadD inh 32.1 (no result: PP1 inh, TPT1 inh)
CCc1ccc(NC(=S)Nc2cccc3cnccc23)cc1	CSN deneddyl inh 38.2
Cc1cccc(N2CCN(C3=NC(=O)/C(=C\c4cn[nH]c4-c4ccccc4)S3)CC2)c1	none
COc1ccccc1C(CCNCc1ccc(N(C)C)cc1)c1ccc(OC(C)C)cc1 (centres undefined)	PP1 inh 16
COc1cc2c(cc1NC(=O)CN1C(=O)NC3(CCc4ccccc43)C1=O)oc1ccccc12 (centres undefined)	NadD inh 35.5
CC(=O)OCC1=C(C(=O)O)N2C(=O)[C@@H](NC(=O)Cc3ccccc3)[C@H]2SC1	none (no result: PP1 inh, TPT1 inh)
Cc1ccc(/C=c2\sc3nc(-c4ccco4)nn3c2=O)o1	CSN deneddyl inh 43 (not shown: Rpn11 inh)
NNC(=O)c1ccc(CSc2cccc3cccnc23)cc1	none
N=c1n(Cc2ccccc2Cl)c2ccccc2n1CC(O)c1ccco1 (centres undefined)	HNF4A DNA FP 61
CCCCN(c1ccccc1)S(=O)(=O)c1ccc2c(c1)CCN2C(=O)CCC(=O)O	none
C=CCn1c(SCC(=O)NCCCC)nc2scc(-c3ccco3)c2c1=O	NadD inh 38.3
COC(=O)C1CCN(S(=O)(=O)c2c(C)n(C)c(=O)n(C)c2=O)CC1	none
O=C(O)c1cc(N/N=C/c2ccc(-c3ccc(F)cc3)o2)ccc1Cl	none
O=C(O)CCCCC1CCSS1 (centres undefined)	CSN deneddyl inh 35.4
Cc1nnc(SCc2nc3ccccc3s2)n1-c1ccccc1	none
Cc1ccc(/C=c2/sc3nnc(-c4ccccc4Cl)n3c2=O)o1	none
O=C(O)c1cccc2c1C(=O)c1ccc(-c3ccc(F)cc3OCc3ccccc3)cc1S2(=O)=O	none (no result: TPT1 inh)
CCOc1cc(/C=C2\C(=N)N3N=C(S(C)(=O)=O)SC3=NC2=O)ccc1OCCOc1cccc(OC)c1	NadD inh 30.8
COc1cc(/C=C2\C(=N)N3N=C(S(C)(=O)=O)SC3=NC2=O)cc(OC)c1OCCOc1cccc(C)c1	NadD inh 31.5
O=C(Cn1ccc(=O)[nH]c1=O)Nc1nccs1	none (no result: PP1 inh, TPT1 inh)
O=C(O)c1cc(N2N=C(C(F)(F)F)/C(=C/C=C/c3ccco3)C2=O)ccc1Cl	NadD inh 42 (not shown: PP1 inh, TPT1 inh, Rpn11 inh)
CCC1=NN2C(=N)/C(=C\c3ccc(OCc4cc(=O)n5nc(CC)sc5n4)c(OC)c3)C(=O)N=C2S1	NadD inh 43.8 (no result: PP1 inh, TPT1 inh)
CCOc1ccc(C2C(C(=O)c3ccc(C)o3)=C(O)C(=O)N2Cc2cccnc2)cc1 (centres undefined)	PP1 inh 15.3
C[C@H](NC(=O)[C@H]1N2C(=O)c3ccccc3C2SC1(C)C)C(=O)NCC1CCCO1 (some centres undefined)	none
COc1ccc(-c2nc3c(c(=O)[nH]c(=O)n3Cc3ccccc3)n2Cc2ccccc2)cc1	PP1 inh 16.3
Cc1cc(/C=C(\C#N)C(=O)N2CCOCC2)c(C)n1C1CCCC1	CSN deneddyl inh 110.0
COc1ccc(C(=O)C2CCN(C(=O)Nc3ccccc3C)CC2)cc1	none
CC1CCC2(CC1)NC(=O)N(CC(=O)Nc1ccc3[nH]c(=O)[nH]c3c1)C2=O (centres undefined)	none
Cc1ccc(CN2C(=O)C(CC(C)C)Nc3ncnc(N4CCCCC4)c32)cc1 (centres undefined)	CSN deneddyl inh 77.8 (no result: PP1 inh, TPT1 inh)
Cc1cc(N)nc(SCC(=O)N2C(C)CCCC2C)n1 (centres undefined)	none
Fc1ccc(C2=Nc3cccc4cccc(c34)N2)cc1	none
CCc1nnc(NC(=O)CN2CCN(Cc3cccc(OC)c3)CC2)s1	none
COc1cc(OC)c(C(=O)NC23CC4CC(CC(C4)C2)C3)cc1OC	none
O=C(/C=C/c1ccccc1Cl)c1ccccc(=O)c1O	none
Cc1cccc2c(C(=O)N3CCN(c4ccccn4)CC3)cc(-c3cccc(Br)c3)nc12	PP1 inh 15.4
CSc1cccc(-n2cc(-c3ccc4c(c3)OCO4)[nH]c2=O)c1	NadD inh 38.6
Cc1nc2ccc(C(=O)N/N=C/c3cc([N+](=O)[O-])ccc3O)cc2[nH]1	none
CCNC(=O)c1c(O)c2ccccc2[nH]c1=O	none
COC(=O)c1ccc(N2NC(=O)/C(=C/c3cc(OC)c(OC)c(OC)c3)C2=O)cc1	none
Cc1[nH]c2ccccc2c1/C=N/Nc1ccc([N+](=O)[O-])cc1S(=O)(=O)Nc1ccc(Cl)cc1	CSN deneddyl inh 44, HNF4A DNA FP 94, NadD inh 38 (not shown: Rpn11 inh)
COC(=O)Cn1c(C)c(/C=C/c2cc[n+](C)cc2)c2ccccc21	CSN deneddyl inh 69.5 (not shown: PP1 inh, TPT1 inh, Rpn11 inh)
O=C1NC(=Nc2ccccc2)S/C1=C\c1cccn1-c1ccccc1	NadD inh 37.9
Cc1cc(=O)oc2c(C)c3occc3cc12	none
COc1ccc2c(c1)CCc1c(C(=O)Nc3cc(C)n(Cc4ccc(Cl)cc4)n3)noc1-2	CSN deneddyl inh 91
COc1cc(N=Nc2ccccc2C(=O)O)ccc1O	none
Cc1cccc(CNc2ccc(S(=O)(=O)N3CCCCC3)cc2)c1	CSN deneddyl inh 62 (no result: TPT1 inh)
CCc1ccc2c(c1)C1(NN=C(c3cccc4ccccc34)S1)C(=O)N2 (centres undefined)	NadD inh 34.5
COc1ccc(NC(=O)CN2C(=O)/C(=C3\SC(=S)N(C4CCS(=O)(=O)C4)C3=O)c3ccccc32)cc1 (centres undefined)	NadD inh 32
Cc1c(N2C(=O)/C(=C\c3cccc4ccccc34)SC2=S)c(=O)n(-c2ccccc2)n1C	NadD inh 42
COc1ccc(CCNC(=O)c2ccc3c(c2)S(=O)(=O)N=C2CCCCCN23)cc1	none
CC(C)CC1Nc2ncnc(N3CCN(c4ccccn4)CC3)c2N(Cc2ccc(Br)cc2)C1=O (centres undefined)	PP1 inh 16.6
Cn1cnnc1SCC(=O)Nc1ccc2nc(SCc3cccc4ccccc34)sc2c1	none
Cc1ccc2c(c1C)NC(C(=O)O)C1CC=CC21 (centres undefined)	TPT1 inh 26.0

Bioassay records from PubChem BioAssay.
